Bioassay records from PubChem BioAssay.
Sampled rows, rich in hits. Any-hit rate of the full collection: about 2.8%.
dFosB act = activators of mouse delta FosB homodimer; 0.99% of 340,000 active; purified delta FosB, TAMRA-CDK5 oligo fluorescence polarization; percent of positive-control signal above neutral wells; activation, % at 25 µM; P13346; AID 493131;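 active means mean activation above about 17%, with every replicate also reaching it, limit read from the data, passing the limit was not always enough; inconclusive means only one of the two conditions met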
Target sequence (P13346 whole entry, looked up): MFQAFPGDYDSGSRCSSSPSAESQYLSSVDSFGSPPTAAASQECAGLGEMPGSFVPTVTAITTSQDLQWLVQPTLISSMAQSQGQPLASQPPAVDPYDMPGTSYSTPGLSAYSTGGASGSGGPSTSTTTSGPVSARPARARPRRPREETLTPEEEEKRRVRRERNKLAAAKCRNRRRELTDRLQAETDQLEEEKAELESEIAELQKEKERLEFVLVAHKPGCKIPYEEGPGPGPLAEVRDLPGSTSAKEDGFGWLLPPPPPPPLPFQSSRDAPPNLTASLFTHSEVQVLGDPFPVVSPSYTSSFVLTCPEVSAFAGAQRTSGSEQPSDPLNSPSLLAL
CAL PDZ FP-1 = inhibitors of human CAL PDZ peptide binding. purified CAL PDZ, TMR-peptide fluorescence polarization, 1 h. inhibition, % at 24.9 µM. 0.92% of 300,000 active. AID 602252;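 active means mean inhibition of at least 30% with at least half of replicates also reaching 30%; inconclusive means no clear call, values can overlap the other calls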;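 further: 0% = DMSO neutral control and 100% = excess unlabeled competitor peptide PRC23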
SR-BI DiI inh = inhibitors of mouse SR-BI mediated HDL lipid uptake; Q61009; ldlA[mSR-BI] CHO cells, DiI-HDL uptake fluorescence, 3 h; inhibition, % at 12.5 µM; 0.96% of 320,000 active; AID 488896;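 active means mean replicate inhibition of at least 70% and a set share of replicates each scoring 70 or more; inconclusive means meets just one of the two criteria; inactive means fails both criteria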;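 further: 0% = median of neutral control wells and 100% = median of positive control wells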
SR-BI uptake up = activators of SR-BI mediated HDL lipid uptake; CHO ldlA[mSR-BI] cells, DiI-HDL uptake fluorescence, 3 h; 100 = double the neutral-control signal; activation, % at 12.5 µM; 0.096% of 320,000 active;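 active means mean replicate activation of at least 60% and every replicate at or above 60%; inconclusive means mean or all-replicate condition met, but not both; inactive means mean below 60% and not all replicates reaching 60%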;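 further: 0% = median plate neutral-control signal and 100% = twice that signal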
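Material – SR-BI-overexpressing, LDLR-lacking CHO cells · Medium – BSA-supplemented, HEPES-buffered Ham's F12, pH 7.4 · Doses – single concentration · Times – compound with DiI-HDL co-incubation, 3 h at 37 °C · Measured by – bottom-read fluorescence, 550/595 nm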
CAL PDZ FP-2 = blocks peptide binding to human CAL PDZ domain; Q9HD26; purified CAL PDZ, TMR-peptide fluorescence polarization, 1 h; inhibition, % at 20 µM; 0.02% of 330,000 active; AID 504414;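 active means highest replicate inhibition of at least 40%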;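 further: plate controls were DMSO neutral control wells for no effect and unlabeled competitor peptide control wells for full effect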
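Control set: unlabelled peptide and DMSO controls / Material: purified CerCALP PDZ construct / Timing: 1 h incubation at room temperature before polarization reading / Doses: 20 µM, one dose / Detection: fluorescence polarization (mP)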
Numbers without * were called inactive; ? = inconclusive; . = no result given.

SMILES	dFosB act	CAL PDZ FP-1	SR-BI DiI inh	SR-BI uptake up	CAL PDZ FP-2
Cc1ccc(S(=O)(=O)c2nc(S(=O)(=O)c3ccc(C)cc3)c(N3CCN(CCO)CC3)s2)cc1	-6	6	2	-2	0
COc1cccc(NC(=O)c2sc3ncn(CC(=O)N4CCN(c5ccccn5)CC4)c(=O)c3c2C)c1	-8	-2	79*	-79	-2
COc1ccc(C(=O)Nc2ccc(C3(C#N)CCCC3)cc2)cc1	4	5	88*	-88	-1
Cc1ccc(S(=O)(=O)N2CCN(S(=O)(=O)N(C)C)CC2)cc1	-5	-4	11	-11	.
COc1ccc(C=NNC(=O)CCCC(=O)NN=Cc2ccc(OC)c(OC)c2)cc1OC	2	.	17	-17	-5
COc1ccc(C(=O)Nc2ccnn2C2CCN(C(=O)c3cccnc3)CC2)cc1	1	0	-41	41	-3
CSc1ncccc1C(=O)OCC(=O)Nc1nc(C)c(Cl)cc1Cl	-5	-5	-9	9	-1
CCOC(=O)c1c(/N=C/C2C(=O)CC(C)(C)CC2=O)sc2c1CCCC2	2	79*	19	-19	-1
COc1ccc(CCNC(=O)COc2ccc(N(C)S(=O)(=O)c3ccc(C)cc3)cc2)cc1	-23	-2	.	.	-2
CC(C)C(=O)NC(NC(=S)Nc1cccc2cccnc12)C(Cl)(Cl)Cl (centres undefined)	0	-6	74*	-74	-1
Cc1ccc(-c2cc(C(=O)N/N=C/c3c[nH]c4ccccc34)[nH]n2)cc1	13	0	89*	-89	0
COc1ccc(-c2cc3cc(OC)c(OC)cc3c(C)n2)cc1	-28	-9	80*	-43	-2
CC(C)c1cc(C(=O)N2CCCC(N3CCN(c4ccc(F)cc4)CC3)C2)no1 (centres undefined)	-5	57*	36	-36	-1
N/C(CC(=O)Nc1cccc(C(F)(F)F)c1)=N/O	0	11	-89	89*	.
CCN(CC)c1ccc(C(=C2C=CC(=[N+](CC)CC)C=C2)c2ccc(N(CC)CC)cc2)cc1	7	12	89*	-89	12
O=[N+]([O-])c1c(Nc2ccccc2O)ccc2nonc12	0	36*	-19	19	-1
Cc1ccnc(NS(=O)(=O)c2cc(-c3cc(C)no3)ccc2C(C)C)c1	-4	-5	-15	15	-1
COc1cc(/C=N/NC(=O)CC#N)ccc1Oc1nc(Cl)ncc1F	-3	1	82*	-82	0
O=C(Nc1ccc(-c2n[nH]c(=S)o2)cc1)c1ccccc1Br	2	2	-18	18	-11
CCCOc1c(Br)cc(C(=O)OCC(=O)NC2CC2)cc1OC	-3	.	4	-4	-1
N#C/C(=C\c1ccc[nH]1)C(=O)Nc1ccccc1F	9	-2	1	-1	-2
C=CCOc1c(Br)cc(/C=C2\SC(=Nc3ccccc3)NC2=O)cc1OC	4	-3	72*	-72	-1
Cc1c(C(=O)N2CCOCC2)c(S(=O)(=O)Nc2ccc(C(C)C)cc2)c(C)n1C	-9	48*	-2	2	-1
Cc1ccccc1Oc1nc(-c2ccccn2)nc2ccccc12	-12	-4	7	-7	-1
Fc1cccc2sc(N3CCCCC3)nc12	-2	37*	-17	17	-1
SMILES	dFosB act	CAL PDZ FP-1	SR-BI DiI inh	SR-BI uptake up	CAL PDZ FP-2
COC(=O)N/N=C/C1=CCC2CC1C2(C)C (centres undefined)	4	.	-9	9	0
CN(C)CCCN(C(=O)c1ccc(S(=O)(=O)N2CCc3ccccc3C2)cc1)c1nc2c(F)cc(F)cc2s1	37*	-1	-3	3	-4
C[C@]12c3[nH]c4cc(-c5ccco5)ccc4c3CCN1C(=O)[C@@H](CC(=O)NCC13CC4CC(CC(C4)C1)C3)C[C@@H]2C(=O)N1CCOCC1	-17	-2	13	-13	-1
CC(=O)c1ccc(NC(=O)Cn2cnc(S(=O)(=O)N3CCCC3)c2)cc1	-8	44*	-12	12	-1
COc1ccc(OC)c(NC(=O)c2ccno2)c1	-2	5	9	-9	0
CCC(C(=O)NN1C(=O)c2ccccc2C1=O)c1ccccc1 (centres undefined)	-5	-6	11	-11	45*
CCCS(=O)(=O)Nc1ccc(Nc2c3ccccc3nc3ccccc23)c(OC)c1	54*	-5	80*	-80	-2
Cc1cc(NC(=O)CSCC(=O)N(C)Cc2cccc(Cl)c2)no1	-6	-5	-30	30	-1
CCN(C(=O)CSc1nc2ccccc2[nH]1)C1CCS(=O)(=O)C1 (centres undefined)	-4	2	-17	17	-1
CCOC(=O)C1=C(O)/C(=C/c2cc(OC)c(O)c(OC)c2)SC1=Nc1ccc(OC)cc1	-9	1	86*	-86	0
COCc1nnc(NS(=O)(=O)c2c(C)cc(C)cc2C)s1	-1	35*	-26	26	.
CN1/C(=C/c2cc[n+](C)c3ccccc23)C=Cc2ccccc21	51*	2	5	-5	3
COc1ccc(C(c2c(NC(=O)c3ccco3)sc(C)c2C)N2CCOCC2)cc1 (centres undefined)	-9	5	-17	17	3
O=C(CN1C(=O)CCS(=O)(=O)c2ccccc21)Nc1ccccc1F	2	.	-22	22	0
CCS(=O)(=O)Nc1cc2c3c(c1)CCC(=O)N3CCC2	-3	-3	-8	8	-2
Cc1cccc(N(CC(=O)NCc2ccc3c(c2)OCO3)C(=O)CCC(=O)Nc2ccccn2)c1C	2	92*	13	-13	-1
c1cc2c3c(cccc3c1)NC1(CCCC1)N2	63*	.	-4	4	-1
O=C1C2CCCN2C(=S)N1c1cc(Cl)ccc1Cl (centres undefined)	-5	-1	-14	14	0
CCNC(=O)NC(=O)c1csc([N+](=O)[O-])c1	6	41*	-21	21	-1
N#CC1=C(N)NC(SCC(=O)c2ccc(Br)cc2)=C(C#N)C12CCCCC2	-2	-3	26	-26	-1
COCCn1c(SCC(=O)NCc2ccc3c(c2)OCO3)nnc1-c1c[nH]c2ccccc12	-8	64*	21	-21	-1
NNC(=O)c1sc(-c2ccc(Cl)cc2)cc1N	-6	.	110*	-110	-3
COc1cccc(OCCOc2ccc(/C=C3\C(=N)N4N=C(S(C)(=O)=O)SC4=NC3=O)cc2OC)c1	-29	55*	36	-36	-5
CC1(C)CC(NC(=O)c2ccc(Cl)c(S(=O)(=O)N(Cc3ccccc3)c3ccccc3)c2)CC(C)(C)N1	-98	-9	-97	97*	-4
O=C(NC1CCCC1)C1CCCN(S(=O)(=O)c2ccc(-n3cnnn3)cc2)C1 (centres undefined)	3	33*	-15	15	.
O=C(COc1ccc(/C=C2/NC(=O)NC2=O)cc1)Nc1ccc(F)cc1	40*	-1	-4	4	-2
